An excerpt weighted towards active compounds, which were near 1.8% of everything screened.
iPSC survival up: enhancers of human iPSC single-cell survival | hiPSC single-cell survival, ATPlite luminescence; 100% = ROCK inhibitor wells, 0% = DMSO | survival enhancement, % at 20 µM | actives 0.044% (n = 360,000) | AID 602274; in the data active = survival enhancement above about 18%;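 also: cells exposed to compounds for 16 hours before the ATP read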
SKN-1 inh: C. elegans SKN-1 inhibition. C. elegans VP596 Pgst-4::GFP/RFP ratio, acrylamide-induced, 24 h. inhibition, % at 21.8 µM. actives 0.49% (n = 360,000). AID 624304;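 active = interference check ratio from 0.5 to 1.5 plus GFP to RFP signal ratio inhibition reaching or exceeding a fixed threshold, cut at about 30% in these data, passing the limit was not always enough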
Tb MetRS inh: Trypanosoma brucei MetRS inhibition | purified T. brucei MetRS, ATP depletion, Kinase-Glo luminescence | inhibition, % at 11.9 µM | actives 0.4% (n = 360,000) | AID 624268;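 active = inhibition above a per-plate cutoff of the control wells' mean inhibition plus 3 SD, cut at about 5.5% in these data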
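Measured by: Kinase-Glo luciferase luminescence reporting remaining unconsumed ATP. Material: purified T. brucei MetRS enzyme. Doses: 11.9 µM compound single dose, 0.9% DMSO. Medium: HEPES buffer containing pyrophosphatase, BSA, spermine, DTT. Times: 15 min preincubation, 2 h reaction, all 25 °C. Reagent: methionine, ATP and bulk E. coli tRNA.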
eLon inh: inhibitors of E. coli Lon protease. P0A9M0. purified E. coli Lon protease, fluorescence polarization. inhibition, % at 7.94 µM. actives 0.42% (n = 360,000). AID 602123; in the data active = inhibition above about 13%, passing the limit was not always enough
Target sequence (P0A9M0 whole entry, looked up): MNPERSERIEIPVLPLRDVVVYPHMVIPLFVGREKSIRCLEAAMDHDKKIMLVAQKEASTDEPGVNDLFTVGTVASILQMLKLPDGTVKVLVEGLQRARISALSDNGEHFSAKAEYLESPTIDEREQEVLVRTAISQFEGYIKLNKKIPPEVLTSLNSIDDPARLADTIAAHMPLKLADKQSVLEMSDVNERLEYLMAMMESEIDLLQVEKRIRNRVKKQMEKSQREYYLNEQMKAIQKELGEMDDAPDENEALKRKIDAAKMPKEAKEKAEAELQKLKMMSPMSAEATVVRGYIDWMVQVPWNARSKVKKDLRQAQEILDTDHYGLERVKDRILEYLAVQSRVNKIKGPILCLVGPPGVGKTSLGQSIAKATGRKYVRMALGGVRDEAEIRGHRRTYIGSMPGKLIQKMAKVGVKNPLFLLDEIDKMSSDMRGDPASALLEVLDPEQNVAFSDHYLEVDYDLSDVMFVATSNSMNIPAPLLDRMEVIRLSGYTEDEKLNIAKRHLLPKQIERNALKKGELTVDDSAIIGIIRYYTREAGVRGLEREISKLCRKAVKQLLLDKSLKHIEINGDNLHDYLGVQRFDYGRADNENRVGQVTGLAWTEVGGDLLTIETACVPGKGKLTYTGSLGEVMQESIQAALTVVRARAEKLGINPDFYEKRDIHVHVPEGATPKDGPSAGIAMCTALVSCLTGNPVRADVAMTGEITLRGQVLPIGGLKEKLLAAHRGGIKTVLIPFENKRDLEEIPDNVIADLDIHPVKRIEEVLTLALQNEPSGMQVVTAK
PREPL inhibitor: inhibits the human prolyl oligopeptidase-like enzyme. Q4J6C6. recombinant PREPL, fluorescence polarization activity-based probe. inhibition, % at 5.96 µM. actives 0.68% (n = 320,000); in the data active = inhibition above about 43%
MT1-MMP act inh: inhibitors of human MT1-MMP activation; actives 0.061% (n = 360,000); P50281; AID 651647; GFP/RFP ratio change, % at 20 µM; HT1080 RFP-PRO-GFP cells, GFP/RFP ratio fluorescence, overnight; percent of plate control window, DMSO zero;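 active = GFP/RFP ratio change of at least 30% with cell ATP level not reduced by more than half and red fluorescence within 50% of control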
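Assay system: RFP-PRO-GFP reporter HT1080 cells; read-out basis: GFP/RFP fluorescence ratio; benchmarks: DMSO wells and RFP-L50D-GFP cells; doses: 20 µM single dose, 1% DMSO; schedule: overnight cell settling, then overnight compound exposure, 37 °C, 5% CO2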
TbMetRS confirm: confirmation of Trypanosoma brucei MetRS inhibitors; shares compounds with Tb MetRS inh; T. brucei MetRS enzyme, luminescence (ATP depletion); inhibition, % at 11.9 µM; actives 93% (n = 1,400); AID 624412; in the data active = inhibition above about 7%
Jurkat cytotox: kills Jurkat cells in T. brucei MetRS counterscreen; AID 624413; inhibition, % at 8.3 µM; Jurkat cells viability, ATP luminescence; shares compounds with Tb MetRS inh; actives 12% (n = 1,400); in the data active = inhibition above about 15%
TbMetRS FP orth: orthogonal test for Trypanosoma brucei MetRS inhibitors | shares compounds with Tb MetRS inh | inhibition, % at 11.9 µM | actives 44% (n = 1,400) | purified T. brucei MetRS, fluorescence polarization; in the data active = inhibition above about 17%
Hits are given with their value; . = inactive; / = no result shown.

SMILES | iPSC survival up | SKN-1 inh | Tb MetRS inh | eLon inh | PREPL inhibitor | MT1-MMP act inh | TbMetRS confirm | Jurkat cytotox | TbMetRS FP orth
S=c1nc(-c2sccc2OCc2ccc(Cl)cc2Cl)[nH][nH]1 | . | . | 8.6 | . | . | . | 12.5 | . | .
COc1ccc(NC(=O)CC2C(=O)N(C)C(=S)N2CCc2ccccc2F)cc1 (centres undefined) | . | . | 34.8 | . | . | . | 45.8 | . | 19.8
CCOC(=O)N1CCN(C(=O)NC2CCCCC2)CC1 | . | . | . | . | . | . | / | / | /
COc1cccc(C2c3[nH]c4ccccc4c3C[C@H]3C(=O)N(C4CC4)CC(=O)N23)c1 (some centres undefined) | . | . | 15.9 | . | . | . | 29.9 | . | 21.7
Cc1cc(NC(=O)CCNS(=O)(=O)c2cc(Br)cnc2N)ccc1Br | . | . | 30.9 | . | . | . | 47.4 | . | 29.3
Cc1cc(C)cc(N(CC(=O)Nc2ccc(Br)cc2)S(=O)(=O)c2c(C)[nH]c(=O)[nH]c2=O)c1 | . | . | 49 | . | . | . | 76 | . | 45
COc1ccc(CNC(=O)CSc2nnc3c(n2)[nH]c2ccccc23)cc1 | . | . | 42 | . | . | . | 81 | . | 75
O=C(O)c1ccc(N2CCN(Cc3ccc4c(c3)OCO4)CC2)c([N+](=O)[O-])c1 | . | . | 7.0 | . | . | . | 16 | . | .
CCCCn1c(SCC(=O)c2ccc(O)c(O)c2)nc2ccsc2c1=O | . | . | . | . | . | . | / | / | /
O=C(CNC(=O)c1ccc(Br)o1)NCc1ccc(Cl)cc1Cl | . | . | 17.6 | . | / | . | 44.6 | . | .
O=C(c1ccccc1)c1nn(-c2ccccc2)c2nnc(Cc3ccccc3)c(=O)n12 | . | . | 6.5 | . | . | . | 16.3 | 15.1 | .
Cc1nnc(NCc2cccc(Cl)c2)c2ccccc12 | . | . | 12.1 | . | . | . | 18.7 | . | .
CC(O)c1nc2ccccc2n1CC(=O)Nc1ccc(F)cc1Cl (centres undefined) | . | . | . | . | . | . | / | / | /
CCOC(=O)c1csc(-c2ccc(COC(=O)c3ccccc3)o2)n1 | . | . | . | . | / | . | / | / | /
CCN(C(=O)COC(=O)c1cnc(C)cn1)C1CCS(=O)(=O)C1 (centres undefined) | . | . | . | . | . | . | / | / | /
O=C(CC(=O)c1ccccc1[N+](=O)[O-])c1ccccc1 | / | / | / | / | . | / | / | / | /
Cc1nn(C)c(C)c1S(=O)(=O)N1CCCC(C(=O)NCCc2ccc(Cl)cc2)C1 (centres undefined) | . | . | . | . | . | . | / | / | /
O=c1[nH]c(CSc2ncc(C(F)(F)F)cc2Cl)nc2ccccc12 | . | . | 53 | . | . | . | 77 | . | 54
Cc1ccc(NC(=O)/C=N/OCC(=O)NCc2ccccc2Cl)cc1 | . | . | 16.3 | . | . | . | 29.3 | . | .
CCn1c(N2CCN(CC(=O)c3c[nH]c4ccccc34)CC2)nc2c1c(=O)[nH]c(=O)n2C | . | . | 7.8 | . | . | . | 19 | . | .
COC(=O)c1c(NC(=O)COC(=O)[C@@H](NS(=O)(=O)c2ccc(C)cc2)C(C)C)sc2c1CCC2 | . | . | . | . | . | . | / | / | /
O=C(Nc1ccccc1)c1ccc(=O)n(Cc2cccc(Cl)c2)c1 | . | . | 43 | . | . | . | 58 | . | 28
N#Cc1c(NCCCO)nc(NCc2ccccc2)c2c1CCN(Cc1ccccc1)C2 | . | . | 42.0 | . | . | . | 35.6 | . | 19.1

High-throughput results as filed in PubChem BioAssay.
